pIC50: −log10 of the molar value.
Assays:
[1] = biological target: T1, Dual specificity mitogen-activated protein kinase kinase 1 (Homo sapiens, UniProt Q02750); assay: Inhibition of MEK1 (unknown origin)
[2] = Cmax in rat at 5 mg/kg, po; assay type: ADME, organism-based; set-up: dose 5 mg/kg, route oral; details: in vivo
[3] = AUC in rat at 5 mg/kg, po; assay type: ADME, organism-based; set-up: dose 5 mg/kg, route oral; details: plasma
[4] = AUC in beagle dog at 1 mg/kg, iv; assay type: ADME, organism-based, Canis lupus familiaris; set-up: dose 1 mg/kg, route intravenous; details: plasma
[5] = Plasma protein binding in human; assay type: ADME, cell-free; details: read-out: PPB (converted)
[6] = Clearance in rat liver microsomes; assay type: ADME; details: read-out: CLH
[7] = Oral bioavailability in beagle dog at 1 mg/kg; assay type: ADME, organism-based, Canis lupus familiaris; details: in vivo
[8] = Half life in beagle dog at 1 mg/kg, po; assay type: ADME, organism-based, Canis lupus familiaris; set-up: dose 1 mg/kg, route oral; details: in vivo
[9] = Cmax in beagle dog at 1 mg/kg, po; assay type: ADME, organism-based, Canis lupus familiaris; set-up: dose 1 mg/kg, route oral; details: in vivo
[10] = Inhibition of CYP450 (unknown origin) up to 50 uM; assay type: ADME; details: human
[11] = Half life in beagle dog at 1 mg/kg, iv; assay type: ADME, organism-based, Canis lupus familiaris; set-up: dose 1 mg/kg, route intravenous; details: in vivo
[12] = Half life in rat at 5 mg/kg, po; assay type: ADME, organism-based; set-up: dose 5 mg/kg, route oral; details: in vivo
[13] = test system: Mus musculus; assay: Toxicity in mouse xenografted with human COLO205 cells assessed as change in body weight at 3 mg/kg, po qd for 14 days; assay type: organism-based, COLO 205; set-up: dose 3 mg/kg, route oral; details: in vivo, 336 h
How it was run: (§1)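 Human colorectal Colo-205 xenografts in mice; test agent given by oral gavage at 3.0 mg/kg once daily for 14 days. Tumor growth inhibition scored relative to control, and body weight followed in all animals throughout the study.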

[14] = test system: COLO 205; assay: Antitumor activity against human COLO205 cells xenografted in mouse assessed as tumor growth inhibition at 3 mg/kg, po qd for 14 days relative to control; assay type: functional; details: COLO 205, 336 h, read-out: TGI; how it was run: as §1
[15] = Clearance in human liver microsomes; assay type: ADME; details: read-out: CLH
[16] = AUC in beagle dog at 1 mg/kg, po; assay type: ADME, organism-based, Canis lupus familiaris; set-up: dose 1 mg/kg, route oral; details: plasma
[17] = biological target: T1, Dual specificity mitogen-activated protein kinase kinase 1; assay: Inhibition of MEK1 in human COLO205 cells; assay type: cell-based, COLO 205

T1 sequence (Q02750 whole entry): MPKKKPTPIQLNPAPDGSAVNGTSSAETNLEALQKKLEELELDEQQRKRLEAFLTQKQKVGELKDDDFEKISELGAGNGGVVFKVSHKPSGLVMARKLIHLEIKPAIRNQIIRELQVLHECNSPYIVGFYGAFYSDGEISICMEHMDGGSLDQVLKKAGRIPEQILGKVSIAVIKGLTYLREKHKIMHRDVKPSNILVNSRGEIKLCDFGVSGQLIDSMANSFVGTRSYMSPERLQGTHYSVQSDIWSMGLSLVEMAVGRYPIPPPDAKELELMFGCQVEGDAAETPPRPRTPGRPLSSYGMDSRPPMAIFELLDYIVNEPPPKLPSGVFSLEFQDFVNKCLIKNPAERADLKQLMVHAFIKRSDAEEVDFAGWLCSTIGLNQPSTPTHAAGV

pIC50 [1]	Cmax [2]	AUC [3]	AUC [4]	fraction unbound [5]	microsomal CLint [6]	bioavailability [7]	half-life [8]	Cmax [9]	inhibition (INH) [10]	half-life [11]	half-life [12]	microsomal CLint [15]	AUC [16]	pIC50 [17]	SMILES	Activity [13]	inhibition in vivo at 3 mg/kg [14]
< 6.00	–	–	–	–	–	–	–	–	–	–	–	–	–	–	O=C(NC[C@H](O)CO)c1ncncc1Nc1ccccc1F	–	–
–	1080 ng/mL	4890 ng·h/mL	1190 ng·h/mL	0.033	2.38 µL/min/mg	43%	4.88 h	117 ng/mL	Not Active	3.11 h	5.56 h	1.25 µL/min/mg	510 ng·h/mL	–	O=c1c2c(Nc3ccc(I)cc3F)cncc2cnn1C[C@H](O)CO	Non-toxic	59.5%
8.75	–	–	–	–	–	–	–	–	–	–	–	–	–	8.16	Cn1c(=O)c(F)c(Nc2ccc(I)cc2F)c2c(=O)n(C[C@@H](O)CO)cnc21 [TAK-733]	–	–
